Calls of active or inactive are those of the source. The rule behind the calls is not given here.
Legend:
MDA-MB-231 [1] = assay: Anticancer activity against human MDA-MB-231 cells after 24 hrs by [3H]thymidine incorporation assay; format: functional, cell-based
MDA-MB-231 [2] = assay: Antitumor activity against human MDA-MB-231 cells xenografted in nude mouse assessed as inhibition of tumor growth at 0.6 mg/kg, sc qd for 1 month administered post tumor implantation; format: functional, organism-based; parameters: dose 0.6 mg/kg
Summary of the method: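 Two million MDA-MB-231 cells injected subcutaneously into female nude mice; once tumours palpable, compound 0.6 mg/kg or solvent given daily for one month; tumour growth followed.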

Saccharomyces cerevisiae [3] = assay: Antimicrobial activity against Saccharomyces cerevisiae J47alpha; format: functional, organism-based
Summary of the method: (§1)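 Four isogenic S. cerevisiae strain pairs, each differing only by presence or absence of cyh2, exposed to varying compound concentrations; growth read by optical density; IC50 derived per strain, resistance as ratio between paired strains.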

Saccharomyces cerevisiae [4] = assay: Antimicrobial activity against Saccharomyces cerevisiae BY686 expressing ribosomal protein cyh2 and harboring mutation in rpl28; format: functional, organism-based; summary of the method: as §1
Saccharomyces cerevisiae [5] = assay: Antimicrobial activity against Saccharomyces cerevisiae BY108; format: functional, organism-based; summary of the method: as §1
Saccharomyces cerevisiae [6] = assay: Fold resistance, ratio of IC50 for Saccharomyces cerevisiae BY686 expressing ribosomal protein cyh2 and harboring mutation in rpl28 to IC50 Saccharomyces cerevisiae JB503; format: functional; summary of the method: as §1
Saccharomyces cerevisiae [7] = assay: Fold resistance, ratio of IC50 for Saccharomyces cerevisiae BY724 expressing ribosomal protein cyh2 and harboring mutation in rpl28 to IC50 for Saccharomyces cerevisiae BY108; format: functional; summary of the method: as §1
Saccharomyces cerevisiae [8] = assay: Fold resistance, ratio of IC50 for Saccharomyces cerevisiae BY740 expressing ribosomal protein cyh2 and harboring mutation in rpl28 to IC50 for Saccharomyces cerevisiae […]; format: functional; summary of the method: as §1
HEK-293T = assay: Effect on polyribosome profiling in human HEK293T cells assessed as accumulation of 80S ribosomes at 50 uM after 30 mins by spectrophotometry; format: functional, cell-based
Summary of the method: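 HEK 293T cells treated 30 min with compound, then lysed; lysates centrifuged through 15–45% sucrose gradient to give polysome profiles.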

[9] = Inhibition of [32P]deacetylated phe-tRNA binding to 60S ribosome E-site by footprinting assay
HeLa [10] = assay: Antiproliferative activity against human HeLa cells assessed as incorporation of [3H]thymidine in nuclear DNA at 2.5 uM after 24 hrs by scintillation counting; format: functional, cell-based
Summary of the method: (§2)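 Each of three tumour cell lines incubated with compound at 2.5 μM for 24 h, then [³H]thymidine added to monitor DNA synthesis; initial proliferation screen.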

MDA-MB-231 [11] = assay: Antiproliferative activity against human MDA-MB-231 cells assessed as incorporation of [3H]thymidine in nuclear DNA at 2.5 uM after 24 hrs by scintillation counting; format: functional, cell-based; summary of the method: as §2
HeLa [12] = assay: Inhibition of protein synthesis in human HeLa cells assessed as [35S]cysteine/methionine utilization after 2 hrs by scintillation spectroscopy; format: functional, cell-based
Summary of the method: (§3)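 HeLa cells incubated 2 h with varying compound concentrations plus [³⁵S]cysteine/methionine (translation) or [³H]uridine (transcription). Protein synthesis: scintillation counting of TCA-precipitated protein on PVDF membrane. Transcription: scintillation counting of nucleic acids bound to GF/C glass fibre filter.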

HeLa [13] = assay: Inhibition of transcriptional activity in human HeLa cells assessed as [3H]uridine utilization after 2 hrs by scintillation counting; format: functional, cell-based; summary of the method: as §3
[14] = Effect on polyribosome profiling assessed as accumulation of 80S ribosomes after 15 mins by scintillation spectroscopy; format: functional
Summary of the method: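 Capped [³²P]-labelled rabbit β-globin RNA incubated in rabbit reticulocyte lysate with compound for 15 min, then centrifuged through 10–35% sucrose gradient.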

Oryctolagus cuniculus = species on record: Oryctolagus cuniculus; assay: Inhibition of translational activity in rabbit reticulocyte assessed as occurrence of ribosomal arrest at start codon at 200 uM by toeprinting assay; format: functional
Summary of the method: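 Labelled rabbit β-globin mRNA incubated in rabbit reticulocyte lysate with inhibitor; mixture centrifuged through sucrose gradient, 80S fractions taken to isolate stalled ribosomes; primer extended by AMV reverse transcriptase toward stalled ribosome to map arrest site.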

[15] = Inhibition of elF4A-mediated renilla luciferase translational activity at 0.02 to 5 uM in presence of EMCV IRES element
[16] = Inhibition of elF4A-mediated renilla luciferase translational activity at 0.02 to 5 uM in presence of CrPV IRES element
[17] = target: T1, Elongation factor 1-alpha 1 (Homo sapiens) (UniProt P68104); assay: Inhibition of eEF1A-mediated tRNA binding to ternary complex at 200 uM after 10 mins by filtration binding assay
T1 sequence (whole entry): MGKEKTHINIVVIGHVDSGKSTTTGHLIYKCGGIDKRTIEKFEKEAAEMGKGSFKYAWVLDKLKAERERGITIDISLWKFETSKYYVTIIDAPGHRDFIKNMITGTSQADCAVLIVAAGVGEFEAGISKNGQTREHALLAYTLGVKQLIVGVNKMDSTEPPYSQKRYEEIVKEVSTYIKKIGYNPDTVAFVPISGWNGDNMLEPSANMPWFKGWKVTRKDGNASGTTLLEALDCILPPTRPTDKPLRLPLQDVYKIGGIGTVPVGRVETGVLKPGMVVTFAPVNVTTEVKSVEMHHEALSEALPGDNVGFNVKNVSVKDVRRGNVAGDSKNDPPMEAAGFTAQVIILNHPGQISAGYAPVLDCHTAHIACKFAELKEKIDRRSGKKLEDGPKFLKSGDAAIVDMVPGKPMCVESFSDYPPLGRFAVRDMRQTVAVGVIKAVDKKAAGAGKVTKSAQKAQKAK
Summary of the method: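 Ribosomes (89 pmol) in 20 mM HEPES pH 7.4, 100 mM KCl, 10 mM MgCl₂, 1 mM DTT with 200 ng poly(U), 2.2 μg eEF1A, 150 μM GDPNP and 200 μM compound, before 10 pmol [¹⁴C]Phe-tRNA^Phe added; 10 min at 37°C; nitrocellulose filtration, scintillation counting.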

[18] = target: Elongation factor 2 (Homo sapiens) (UniProt P13639); assay: Inhibition of eEF2-mediated tRNA translocation assessed as decrease in tripeptide (Met-Phe-Phe) formation by TLC
[19] = target: Elongation factor 2 (Homo sapiens) (UniProt P13639); assay: Inhibition of eEF2-mediated tRNA translocation assessed as induction of dipeptide accumulation by TLC
[20] = Binding affinity to 60S ribosome E-site by footprinting assay
Summary of the method: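 DMS footprinting of salt-washed 80S ribosomes preincubated 5 min at room temperature with compound, DMS then 5 min at 37°C; rRNA primer extension with AMV reverse transcriptase and [α-³²P]TTP, sequencing gel. For K_D, 300 μl volume at 50 or 100 nM ribosomes titrated with increasing compound.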

Hs-578T = assay: Anticancer activity against human Hs 578T cells after 24 hrs by [3H]thymidine incorporation assay; format: functional, cell-based
HCC1395 = assay: Anticancer activity against human HCC1395 cells after 24 hrs by [3H]thymidine incorporation assay; format: functional, cell-based
HCC2218 = assay: Anticancer activity against human HCC2218 cells after 24 hrs by [3H]thymidine incorporation assay; format: functional, cell-based
BT-474 = assay: Anticancer activity against human BT474 cells after 24 hrs by [3H]thymidine incorporation assay; format: functional, cell-based
MCF7 = assay: Anticancer activity against human MCF7 cells after 24 hrs by [3H]thymidine incorporation assay; format: functional, cell-based
[21] = Effect on peptidyl transfer assessed as [35S]methionyl-puromycin formation by TLC

With `C/C(=C\[C@H](C)C(=O)C[C@H](O)CC1CC(=O)NC(=O)C1)[C@@H]1OC(=O)/C=C/CC/C=C/C=C\[C@@H]1C` [LACTIMIDOMYCIN] the Activity (MDA-MB-231 [1]) was “Active”, the Activity (MDA-MB-231 [2]) was “Active” and the IC50 (Saccharomyces cerevisiae [3]) was 0.0046 µM. For the same molecule, the IC50 (Saccharomyces cerevisiae [4]) was 0.596 µM, the IC50 (Saccharomyces cerevisiae [5]) was 0.488 µM and the “Ratio IC50” value (Saccharomyces cerevisiae [6]) was 10.3. The “Ratio IC50” value (Saccharomyces cerevisiae [7]) was 13.4, the “Ratio IC50” value (Saccharomyces cerevisiae [8]) was 20.5 and the Activity (HEK-293T) was “Active”. For the same molecule, the inhibition [9] was “Active”, the Activity (HeLa [10]) was “inactive” and the Activity (MDA-MB-231 [11]) was “inactive”. For the same molecule, the IC50 (HeLa [12]) was 0.0378 µM, the inhibition (HeLa [12]) was “Dose-dependent effect” and the IC50 (HeLa [13]) was over 10 µM. For the same molecule, the Activity [14] was “Active”, the inhibition (Oryctolagus cuniculus) was “Active” and the inhibition [15] was “Active”. For the same molecule, the inhibition [16] was “Active”, the inhibition [17] was “inactive” and the inhibition [18] was “Active”. For the same molecule, the inhibition [19] was “Active”, the Activity [20] was “Dose-dependent effect” and the Kd [20] was 0.5 µM. For the same molecule, the Activity (Hs-578T) was “Active”, the Activity (HCC1395) was “Active” and the Activity (HCC2218) was “Active”. The Activity (BT-474) was “Active”, the Activity (MCF7) was “Active” and the Activity [21] was “inactive”.
